Source: ChEMBL document CHEMBL1138474, “Modulation of the transient receptor potential vanilloid channel TRPV4 by 4alpha-phorbol esters: a structure-activity study” (J Med Chem, 2009)
Activity calls are given as the source filed them. The rule behind the calls is not given here.

Tests used:
[1] = biological target: Transient receptor potential cation channel subfamily V member 4 (Mus musculus, UniProt Q9EPK8); assay: (§1) Activation of mouse wild type TRPV4 expressed in HEK293 cells assessed as increase in intracellular calcium concentration; assay type: cell-based
Sequence of Transient receptor potential cation channel subfamily V member 4 (Mus musculus, UniProt Q9EPK8) (Q9EPK8 whole entry, the tested form may be a part): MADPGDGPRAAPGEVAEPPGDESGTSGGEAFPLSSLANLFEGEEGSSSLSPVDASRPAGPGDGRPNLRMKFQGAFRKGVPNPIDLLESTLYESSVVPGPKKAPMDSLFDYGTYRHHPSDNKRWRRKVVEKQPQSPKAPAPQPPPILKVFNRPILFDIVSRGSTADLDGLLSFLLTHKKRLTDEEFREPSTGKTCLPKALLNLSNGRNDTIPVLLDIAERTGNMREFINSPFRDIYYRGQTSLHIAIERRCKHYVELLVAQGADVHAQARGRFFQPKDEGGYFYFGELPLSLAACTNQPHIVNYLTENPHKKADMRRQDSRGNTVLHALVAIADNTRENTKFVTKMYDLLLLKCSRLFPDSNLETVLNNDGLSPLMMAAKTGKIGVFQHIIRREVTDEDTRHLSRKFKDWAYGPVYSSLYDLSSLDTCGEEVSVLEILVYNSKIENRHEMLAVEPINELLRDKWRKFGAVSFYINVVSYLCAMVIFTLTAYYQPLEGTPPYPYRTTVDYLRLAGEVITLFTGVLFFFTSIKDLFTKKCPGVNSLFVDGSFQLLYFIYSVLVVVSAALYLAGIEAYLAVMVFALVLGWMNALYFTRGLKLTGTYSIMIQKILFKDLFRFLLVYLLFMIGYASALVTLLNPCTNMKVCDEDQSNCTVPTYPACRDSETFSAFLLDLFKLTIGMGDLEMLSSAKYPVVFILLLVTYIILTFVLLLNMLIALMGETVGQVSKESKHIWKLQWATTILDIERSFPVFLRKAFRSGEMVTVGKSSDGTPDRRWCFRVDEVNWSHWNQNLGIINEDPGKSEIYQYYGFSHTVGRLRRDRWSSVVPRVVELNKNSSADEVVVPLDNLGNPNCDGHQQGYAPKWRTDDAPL
Summary of the method: (§2)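 mTRPV4 (wild type or the Y556A, S557A or W586A TM3-4 mutant) in pCAGGS/Ires-GFP was transiently transfected into HEK293 cells and incubated overnight. GFP-positive cells on poly-L-lysine coverslips were loaded with 4 µM Fura-2 AM for 30 min at 37 °C and perfused with Krebs solution (1.5 mM CaCl2, pH 7.4). The 340/380 nm ratio (510 nm emission) gave ∆Fura-2 ratio. EC50 came from a Hill fit, >15 cells, three transfections.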

HEK293 [2] = assay: Effect on intracellular calcium level in non transfected HEK293 cells assessed as increase in fura-2 ratio; assay type: functional, cell-based; details: Homo sapiens
Summary of the method: (§3)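 GFP-negative cells from the same coverslips as the mTRPV4-transfected HEK293 cells served as untransfected controls. Cells were loaded with 4 µM Fura-2 AM for 30 min at 37 °C and perfused with Krebs solution (pH 7.4). ∆Fura-2 ratio was taken as (Rt−Rt0)/Rt0 from 340/380 nm excitation, with background subtracted.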

[3] = biological target: Transient receptor potential cation channel subfamily V member 4 (Mus musculus, UniProt Q9EPK8, Y556A); assay: Activation of mouse TRPV4 Y556A mutant expressed in HEK293 cells assessed as increase in intracellular calcium concentration; assay type: cell-based; summary of the method: as §2
Sequence of Transient receptor potential cation channel subfamily V member 4 (Mus musculus, UniProt Q9EPK8, Y556A) (Q9EPK8 whole entry Y556A): as the sequence (Q9EPK8 whole entry, the tested form may be a part) above, with Y556A counted along it

[4] = biological target: Transient receptor potential cation channel subfamily V member 4 (Mus musculus, UniProt Q9EPK8, W586A); assay: Activation of mouse TRPV4 W586A mutant expressed in HEK293 cells assessed as increase in intracellular calcium concentration; assay type: cell-based; summary of the method: as §2
Sequence of Transient receptor potential cation channel subfamily V member 4 (Mus musculus, UniProt Q9EPK8, W586A) (Q9EPK8 whole entry W586A): as the sequence (Q9EPK8 whole entry, the tested form may be a part) above, with W586A counted along it

[5] = biological target: Transient receptor potential cation channel subfamily V member 4 (Mus musculus, UniProt Q9EPK8, S557A); assay: Activation of mouse TRPV4 S557A mutant expressed in HEK293 cells assessed as increase in intracellular calcium concentration; assay type: cell-based; summary of the method: as §2
Sequence of Transient receptor potential cation channel subfamily V member 4 (Mus musculus, UniProt Q9EPK8, S557A) (Q9EPK8 whole entry S557A): as the sequence (Q9EPK8 whole entry, the tested form may be a part) above, with S557A counted along it

[6] = biological target: Transient receptor potential cation channel subfamily V member 4 (Mus musculus) (UniProt Q9EPK8); assay: Activation of mouse wild type TRPV4 expressed in HEK293 cells assessed as increase in intracellular calcium concentration at 1 uM in presence of TRP antagonist ruthenium red; assay type: functional, cell-based
Sequence of Transient receptor potential cation channel subfamily V member 4 (Mus musculus) (Q9EPK8 whole entry, the tested form may be a part): as the sequence (Q9EPK8 whole entry, the tested form may be a part) above
Summary of the method: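 Single-cell fura-2 imaging was done on GFP-positive HEK293 cells transiently expressing mTRPV4, perfused with Krebs buffer (1.5 mM CaCl2, pH 7.4). Agonist at 1 µM was applied in the bath, and ruthenium red 1 µM was added to the extracellular solution as indicated. The read-out was the 340/380 nm ratio change. Three independent experiments were run.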

[7] = biological target: Transient receptor potential cation channel subfamily V member 4 (Mus musculus) (UniProt Q9EPK8); assay: as §1; assay type: cell-based; summary of the method: as §2
[8] = biological target: Transient receptor potential cation channel subfamily V member 4 (Mus musculus) (UniProt Q9EPK8); assay: Activation of mouse wild type TRPV4 expressed in HEK293 cells assessed as outward-inward rectifying current density at 500 nM at a holding potential of 100 mV by whole cell patch-clamp assay in absence of calcium; assay type: cell-based
Summary of the method: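 Whole-cell patch clamp was run on mTRPV4-transfected HEK293 cells using ramps from -100 to +100 mV. CaCl2 was omitted from both solutions. Bath (mM): 150 NaCl, 6 CsCl, 1 MgCl2, 10 glucose, 10 HEPES, pH 7.4. Pipette (mM): 20 CsCl, 100 aspartate, 1 MgCl2, 10 HEPES, 4 Na-ATP, 10 BAPTA, pH 7.4. Agonist was added to the bath. Five cells, >2 transfections.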

[9] = biological target: Transient receptor potential cation channel subfamily V member 4 (Mus musculus) (UniProt Q9EPK8); assay: Activation of mouse wild type TRPV4 expressed in HEK293 cells assessed as outward-inward rectifying current density at 500 nM at a holding potential of 100 mV by whole cell patch-clamp assay in presence of calcium; assay type: cell-based
Summary of the method: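 Whole-cell patch clamp was run on mTRPV4-transfected HEK293 cells using ramps from -100 to +100 mV. Bath (mM): 150 NaCl, 6 CsCl, 1 MgCl2, 5 CaCl2, 10 glucose, 10 HEPES, pH 7.4. Pipette (mM): 20 CsCl, 100 aspartate, 1 MgCl2, 10 HEPES, 4 Na-ATP, 10 BAPTA, free Ca2+ buffered to 200 nM, pH 7.4. Agonist was added to the bath. Five cells, >2 transfections.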

HEK293 [10] = assay: Effect on intracellular calcium level in non transfected HEK293 cells; assay type: functional, cell-based; details: Homo sapiens; summary of the method: as §3

| Structure (SMILES) | EC50 [1] | EC50 [3] | EC50 [4] | EC50 [5] | further results |
| --- | --- | --- | --- | --- | --- |
| CCCCCCCCCCCCCC(=O)O[C@@H]1[C@@H](C)[C@@]2(O)[C@@H](C=C(CO)C[C@@]3(O)C(=O)C(C)=C[C@@H]23)[C@@H]2C(C)(C)[C@]12OC(=O)CCCCCCCCCCCCC | 2830 nM |  |  |  |  |
| CCCCCCCC(=O)O[C@@H]1[C@@H](C)[C@@]2(O)[C@@H](C=C(CO)C[C@@]3(O)C(=O)C(C)=C[C@@H]23)[C@@H]2C(C)(C)[C@]12OC(=O)CCCCCCC | > 50000 nM |  |  |  |  |
| CCCCCCCCCC(=O)O[C@@H]1[C@@H](C)[C@]2(O)[C@@H]3C=C(C)C(=O)[C@@H]3CC(CO)=C[C@H]2[C@@H]2C(C)(C)[C@]12OC(=O)CCCCCCCCC | > 50000 nM |  |  |  |  |
| CCCCCCCCCC(=O)O[C@@H]1[C@@H](C)[C@@]2(O)[C@@H](C=C(CO)C[C@@]3(O)C(=O)C(C)=C[C@@H]23)[C@@H]2C(C)(C)[C@]12OC(=O)CCCCCCCCC | 370 nM | 6300 nM | > 6000 nM | 320 nM | Activity (HEK293 [2]): Active |
| CCCCCC(=O)O[C@@H]1[C@@H](C)[C@@]2(O)[C@@H](C=C(CO)C[C@@]3(O)C(=O)C(C)=C[C@@H]23)[C@@H]2C(C)(C)[C@]12OC(=O)CCCCC | 70 nM | 2790 nM | 2840 nM | 360 nM | Activity [6]: inactive; Activity [7]: Dose-dependent effect; Activity [8]: 806; Activity [9]: 354; Activity (HEK293 [10]): inactive |
